Screens: PubChem, Broad Institute
In the library only some 2.9% were active in any assay of this set; here they are far more common.
Cneo AK release – Cryptococcus neoformans lysis via adenylate kinase release | AID 651654 | actives 0.2% (n = 360,000) | C. neoformans lysis, adenylate kinase release luminescence, 4 h; normalised: neutral wells 0, clomiphene wells 100 | lysis activity, % at 15 µM;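 active = mean lysis activity across replicates of at least 80%, whatever share of replicates individually reach that level; inactive = mean lysis activity below 80%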
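Material: C. neoformans cells; Schedule: 4 h static compound exposure, 37 °C, read 1 h post-reagent; Measured by: adenylate kinase release luminescence; Read-out: signal increase indicating cell lysis; Controls: Clomiphene as positive lysis control.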
PAX8 inh HTS – inhibitors of PAX8 transcriptional activity in RMG-I cells | RMG-I TPO-luciferase reporter, SteadyGlo, 24 h | inhibition, % at 12.6 µM | AID 652154 | actives 1.2% (n = 360,000);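 active = mean replicate inhibition at least 60% with every replicate also reaching 60%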;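 also: luciferase light reporting Pax8 driven TPO promoter activity; plate controls were median of neutral control wells for no effect and mitoxantrone controls for full effect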
CDK5 p35 inh – inhibitors of human CDK5/p35 kinase | Q00535+Q15078 | Recombinant CDK5/p35, ADP-Glo luminescence, 60 min | inhibition, % at 10 µM | actives 0.01% (n = 330,000) | AID 488839;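 active = highest replicate inhibition of at least 50% and at least 75% of replicates reaching 50%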;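 also: plate controls were DMSO neutral control for no effect and GW8510 at 10 µM for full effect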
INS-1E GSIS act – GLuc luminescence reporter in INS-1E cells, primary screen for activators of glucose-dependent secretion of insulin. INS-1E GLuc reporter insulin secretion, 2-3 h. activation, % at 16.6 µM. actives 0.61% (n = 370,000);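 active = lowest replicate activation of at least 40%, so every replicate reaches that level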;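 also: 0% = median of neutral control wells and 100% = median of IBMX positive control wells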
dFosB activator – enhances mouse delta FosB homodimer DNA binding; purified delta FosB, TAMRA-CDK5 oligo fluorescence polarization; percent of positive-control signal above neutral wells; activation, % at 25 µM; actives 0.99% (n = 340,000);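 active = mean activation above about 17%, with every replicate also reaching it, limit read from the data, passing the limit was not always enough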
Target sequence (P13346 whole entry, looked up): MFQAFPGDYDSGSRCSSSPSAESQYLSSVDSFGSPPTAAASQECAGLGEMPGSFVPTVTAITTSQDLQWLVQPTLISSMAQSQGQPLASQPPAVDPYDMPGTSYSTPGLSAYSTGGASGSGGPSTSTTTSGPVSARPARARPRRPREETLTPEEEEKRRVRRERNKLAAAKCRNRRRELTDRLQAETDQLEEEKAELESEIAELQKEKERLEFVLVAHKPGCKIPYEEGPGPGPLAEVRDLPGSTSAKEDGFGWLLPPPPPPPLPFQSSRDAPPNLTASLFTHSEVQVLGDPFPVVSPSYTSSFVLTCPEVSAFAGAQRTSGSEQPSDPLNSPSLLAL
Env fusion inh – blocks HIV Env-driven cell-cell fusion. inhibition, % at 12.3 µM. AID 651610. actives 1.1% (n = 360,000). HeLa-JRFL Env/CEM21 cell fusion, luciferase;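 active = mean replicate inhibition score of at least 50 and every replicate individually at or above 50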;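 also: 0% = plate neutral controls and 100% = maraviroc near 300 nM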
* marks the source's active call; other numbers are inactive results; . = not tested or not shown; ! = not confirmed by another sample; [ ] = another dose, or the depositor's remark.

SMILES	Cneo AK release	PAX8 inh HTS	CDK5 p35 inh	INS-1E GSIS act	dFosB activator	Env fusion inh
C[C@@H]1CN([C@H](C)CO)C(=O)c2cccc(NC(=O)Nc3ccccc3)c2O[C@@H]1CN(C)Cc1ccc(Cl)c(Cl)c1	101*	32	.	-27	.	-90[16.7 µM]
Cc1noc(C)c1S(=O)(=O)Nc1ccc2c(c1)C(=O)N([C@H](C)CO)C[C@H](C)[C@@H](CN(C)S(=O)(=O)c1ccc(Cl)cc1)OCCCC[C@H](C)O2	-2	54	.	-5	.	-24[16.7 µM]
CCN(CC)S(=O)(=O)c1cccc(S(=O)(=O)c2cccc(S(=O)(=O)N(CC)CC)c2)c1	-1	.	0	-16	-11	79*
Cc1ccc(C(=O)Nc2ccc(N3CCCC3)cc2)c(C)c1	.	-20	2	7	49*	-12
COc1ccc(C2/C=C\CN(C(=O)C3CC3)[C@H](Cc3ccccc3)C(=O)N2Cc2ccc(F)cc2)cc1 (some centres not stated)	1	.	-7	.	3	.
Cc1ccccc1Cn1ccc(=NCc2ccccc2)cc1	.	85*	.	-23	.	41
COc1cccc(S(=O)(=O)N[C@H]2CC[C@H](CC(=O)NCc3ccccc3)O[C@H]2CO)c1	1	-2	.	12	.	-4[16.7 µM]
Nc1ccc2cc3[nH]c4cc(N)ccc4c3nc2c1	.	90*	4	.	67*	61*
O=C(Nc1ccc(F)cc1)N1CC(=O)N2[C@H](C1)[C@H](c1ccc(C#Cc3ccc(F)cc3)cc1)[C@@H]2CO	.	68*	.	-24	.	.
Cc1ccc(NC(=O)c2ccncc2)cc1S(=O)(=O)N(C)C	-3	-11	0	3	2	.
COc1ccccc1CNC(=S)NCc1ccc(Cl)cc1	137*	17	-2	-39	-9	.
C[C@@H]1CN([C@H](C)CO)S(=O)(=O)c2ccc(C#CC3(O)CCCC3)cc2O[C@@H]1CN(C)C(=O)Nc1ccccc1	-3	.	.	-3	.	-60[16.7 µM]
CCCNC(=O)N1CC(=O)N2[C@@H](CO)[C@@H](c3ccc(C#Cc4ccc(F)cc4)cc3)[C@@H]2C1	.	.	.	-15	.	.
CCCCc1cc(=O)oc2c(CN(C)C)c(O)ccc12	0	.	-1	0	-10	-17
COc1ccc(CN(C)C[C@@H]2OCCCC[C@@H](C)Oc3ccc(NC(=O)c4ccccc4)cc3C(=O)N([C@H](C)CO)C[C@@H]2C)cc1	86*	-44	.	-14	.	-31[16.7 µM]
CCC(=O)NC[C@@H]1[C@H](c2ccc(-c3cccc(F)c3)cc2)[C@H](CO)N1C(=O)CC	-2	4	.	-9	.	.
Cc1sc2ncnc(Sc3nnnn3-c3ccccc3)c2c1C	-1	.	-1	4	-1	.
C[C@@H]1CN([C@@H](C)CO)C(=O)c2cc(C#Cc3ccccc3)cnc2O[C@H]1CN(C)C(=O)CCN1CCCCC1	3	.	.	5	.	3[16.7 µM]
O=C1CN(S(=O)(=O)Cc2ccccc2)C[C@@H]2[C@@H](c3ccc(C#CC4CC4)cc3)[C@@H](CO)N12	.	79*	.	-31	.	.
O=C(CSc1ccc(Cl)cc1)Nc1ccc(-c2nc3ccccc3[nH]2)cc1	3	-62	-1	106*	13	28
COc1ccc(/C=C/C(=O)OCC(=O)N(C)c2c(N)n(Cc3ccccc3)c(=O)[nH]c2=O)cc1OC	1	-6	1	11	0	13
Cc1ccc(-n2nnnc2CNC(=O)c2ccc([N+](=O)[O-])o2)cc1C	.	84*	-1	-7	-9	15
CCNc1ncnc2c1cnn2C1CCCO1 (configuration not stated)	1	-21	-3	.	6	74*
COc1ccc(NC(=O)Nc2cccc3c2O[C@H](CN(C)S(=O)(=O)c2ccc(F)cc2)[C@@H](C)CN([C@@H](C)CO)C3=O)cc1	45	18	.	1	.	6[16.7 µM]
COc1cc2oc(=O)cc(-c3ccc(-c4ccc(CO)cc4)cc3)c2c(OC)c1OC	1	-19	1	26	-11	118*
SMILES	Cneo AK release	PAX8 inh HTS	CDK5 p35 inh	INS-1E GSIS act	dFosB activator	Env fusion inh
CCCCOP(=O)(c1ccc(N(C)C)cc1)C(O)c1ccc(N(C)C)cc1 (configuration not stated)	5	3	1	3	-8	14
CO[C@H]1CN(C)C(=O)c2cc(NC(=O)c3ccc(F)cc3)ccc2OC[C@@H](C)N(C(=O)c2ccc(F)cc2)C[C@@H]1C	54	1	.	-8	.	.
O=C(C[C@H]1C=C[C@H](NC(=O)Nc2cc(F)ccc2F)[C@@H](CO)O1)NCCCN1CCOCC1	121*	-9	.	-8	.	21[16.7 µM]
COC(=O)CSc1nc2ccccc2nc1SCC(=O)OC	-2	.	1	67*	-10	-2
O=C(Nc1cc(Cl)cc(Cl)c1)C(NCCO)c1ccccc1 (configuration not stated)	-2	.	5	.	-1	-24
C[C@H]1CN([C@@H](C)CO)C(=O)c2cccc(NS(=O)(=O)c3ccc(F)cc3)c2O[C@@H]1CN(C)Cc1ccc(-c2ccccc2)cc1	8	7	.	14	.	-28[16.7 µM]
O=C(COC(=O)c1cc2ccccc2cc1O)Nc1ccccc1F	0	14	0	32	6	13
COc1ccc2c3c(n(C)c2c1)[C@H](CO)N(C)CC31CCN(C(=O)c2ccc3c(c2)OCO3)CC1	.	.	.	17	.	.
Fc1ccc(-c2ccc(C3[C@@H]4CN(Cc5ccccc5)C[C@H]3N4)cc2)cc1 (some centres not stated)	.	74*!	.	75*!	.	.
COc1ccc(C2=Nn3c(nnc3-c3ccccc3F)SC2)cc1OC1CCCC1	0	32	-1	55	-27	-79
C[C@@H]1CN([C@H](C)CO)C(=O)c2cc(NC(=O)NC3CCCCC3)ccc2O[C@@H](C)CCCCO[C@H]1CN(C)C(=O)c1ccncc1	-15	-7	.	-4	.	2[16.7 µM]
Cc1cc(-c2csc(N)n2)c(C)n1-c1ccc(Cl)c(Cl)c1	.	0	-1	2	-1	-9
CC(C)c1ccc(/C=N/Nc2ccc(C(=O)O)cc2)cc1	.	82*	-2	-5	-7	66*
OCC1OC(C(N=Nc2ccccc2)=NNc2ccccc2)C(O)C1O (configuration not stated)	.	-11	.	-10	.	-12
COc1ccc(NC(=O)Nc2ccc3c(c2)C(=O)N([C@@H](C)CO)C[C@@H](C)[C@H](CN(C)Cc2ccc(Cl)c(Cl)c2)OCCCC[C@H](C)O3)cc1	2	52	.	-5	.	60*[16.7 µM]
